NR1D1 modulator: modulators of human Rev-erb alpha DNA binding; P20393; Rev-erbα–FITC-DNA binding, fluorescence polarization, 90 min; activity, % at 10 µM; 370,000 compounds, 0.79% hits;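 active = activity above about 14%, limit read from the data; passing the limit was not always enough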;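 note: 0% = DMSO wells with 35 nM protein and 100% = DMSO wells with 750 nM protein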
Target sequence (P20393 whole entry, looked up): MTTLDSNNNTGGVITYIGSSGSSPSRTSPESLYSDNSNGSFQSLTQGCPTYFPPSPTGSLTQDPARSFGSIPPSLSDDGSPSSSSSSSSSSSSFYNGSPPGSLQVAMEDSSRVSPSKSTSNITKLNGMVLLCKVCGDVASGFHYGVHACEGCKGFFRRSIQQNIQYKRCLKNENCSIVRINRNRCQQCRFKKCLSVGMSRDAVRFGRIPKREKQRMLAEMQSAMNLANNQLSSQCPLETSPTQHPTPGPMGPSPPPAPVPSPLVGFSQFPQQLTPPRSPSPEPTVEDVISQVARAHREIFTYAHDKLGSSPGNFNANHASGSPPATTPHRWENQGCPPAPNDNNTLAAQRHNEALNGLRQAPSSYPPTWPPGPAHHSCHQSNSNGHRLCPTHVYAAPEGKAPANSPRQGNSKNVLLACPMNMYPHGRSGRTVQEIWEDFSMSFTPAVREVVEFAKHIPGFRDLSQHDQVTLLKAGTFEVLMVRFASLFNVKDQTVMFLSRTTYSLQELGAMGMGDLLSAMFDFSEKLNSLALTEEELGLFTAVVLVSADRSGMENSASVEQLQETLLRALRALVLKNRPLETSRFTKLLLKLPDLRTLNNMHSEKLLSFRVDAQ
NR2E3 ag-1: human photoreceptor-specific nuclear receptor agonism; Q9Y5X4; CHO-S Gal4-NCOR/VP16-NR2E3 two-hybrid, luciferase; inhibition of corepressor binding, % at 3.98 µM; 360,000 compounds, 0.35% hits; AID 602229;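 active = inhibition above the mean of all tested compounds plus 3 SD, cut at about 70% in these data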;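 note: 0% = DMSO with NR2E3 transfected cells and 100% = cells lacking NR2E3 construct; higher means lower luciferase signal from less NR2E3 corepressor binding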
Neddyl block: blocks human cullin neddylation; P61081+Q13564; TR-FRET cullin neddylation, biochemical; calls only at 25 µM; 360,000 compounds, 0.58% hits; in the data active = inhibition above about 36%
PG9 Ab binder: binds the HIV-1 gp120 antibody PG9. 360,000 compounds, 0.43% hits. TR-FRET gp120-PG9 antibody binding. inhibition, % at 6.7 µM. AID 624416; in the data active = inhibition above about 8.5%
NR2E3 ag-2: agonists of human nuclear receptor NR2E3. Q9Y5X4. GST-NR2E3/biotin-RetCOR TR-FRET, 1536-well. inhibition of corepressor binding, % at 4.78 µM. 320,000 compounds, 0.12% hits. AID 2300;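 active = percent inhibition above the cutoff of mean plus 3 SD of all tested compounds, set per screening campaign, cut at about 20% in these data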;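 note: 0% = DMSO wells and 100% = biotin wells as full block of FRET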
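Material: NR2E3–RetCOR corepressor complex | Quantity: 1.35 nM GST-tagged NR2E3 final | Schedule: 5 h at 4 °C | Replication: Singlicate compound wells | Reagent: RetCOR corepressor, biotinylated, 7 nM | Controls: Biotin wells as high control, 0.6% DMSO wells as low control | Signal: TR-FRET, Eu(K)-anti-GST donor, streptavidin-D2 acceptor, ex 340, em 617/671 nm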
NR2E3 ag conf: NR2E3 agonism confirmed in two-hybrid assay. AID 624378. 2,300 compounds, 51% hits. inhibition, % at 3.98 µM. CHO-S mammalian two-hybrid NR2E3-NCOR, luciferase luminescence. shares compounds with NR2E3 ag-1;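 active = average inhibition above a cutoff equal to the mean inhibition of all tested compounds plus one SD, cut at about 70% in these data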;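 note: 0% = DMSO in NR2E3 cells and 100% = DMSO in cells lacking NR2E3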
VP16 counter: reduces GAL4-VP16 reporter signal in NR2E3 counterscreen | shares compounds with NR2E3 ag-1 | CHO-S GAL4-VP16 luciferase reporter, luminescence | 2,300 compounds, 29% hits | inhibition, % at 3.98 µM | AID 624379;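 active = mean inhibition above a cutoff equal to the average over all tested compounds plus one standard deviation, cut at about 70% in these data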;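 note: luciferase from a UAS reporter driven by GAL4-VP16 transactivation; 0% = DMSO with VP16-transfected cells and 100% = DMSO with cells lacking VP16; higher means less reporter light so more repression of VP16 activity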
* hit, by the source's call; i = inactive; . = no result given; + = active, no number. Sampled rows, rich in hits. Any-hit rate of the full collection: about 2%.

SMILES	NR1D1 modulator	NR2E3 ag-1	Neddyl block	PG9 Ab binder	NR2E3 ag-2	NR2E3 ag conf	VP16 counter
NC(=O)C1CCN(c2nc3ccccc3nc2NS(=O)(=O)c2ccc(Br)cc2)CC1	1	27	i	1	.	.	.
Cc1ccc(NC(=O)CSc2nc3ccccc3c(=O)[nH]2)cc1[N+](=O)[O-]	12	56	i	0	.	46	60
CSC(=S)NN=C(C)c1cccc(C)n1	4	66	i	-2	.	38	32
CCc1cc2c(=O)nc3n(c2s1)Cc1ccccc1/C3=C(/O)c1ccc(F)cc1	-1	69	i	1	0	-19	-4
COc1ccc(C(C)c2cn(C)c3ccccc23)cc1 (centres undefined)	2	.	.	.	.	.	.
O=S(=O)(NCCN1CCOCC1)c1ccc(Oc2ccccc2Cl)cc1	3	53	i	-2	-2	53	55
COc1ncccc1C(=O)N1CCCC(C(=O)Nc2cccc(-c3ccc(F)cc3)c2)C1 (centres undefined)	5	4	i	-1	.	.	.
O=C(C1CCCN1S(=O)(=O)c1ccccc1[N+](=O)[O-])N1CCN(c2ccccc2)CC1 (centres undefined)	-3	.	.	.	.	.	.
Cc1ccc(C(=O)NNC(=S)NC(=O)c2ccc(Cl)cc2Cl)cc1	-1	54	i	3	2	48	29
Cc1ccc(S(=O)(=O)N2[C@@H](c3ccc(C(C)(C)C)cc3)C(C(=O)O)=CC[C@H]2c2ccc(Cl)cc2)cc1	-8	99*	i	-3	.	99*	66
Cc1cc(C)c(S(C)(=O)=O)c(=O)[nH]1	3	-5	i	-3	3	.	.
Cc1csc2ncnc(N3CCN(C(=S)Nc4ccc(C(F)(F)F)cc4)CC3)c12	8	66	i	2	-2	95*	83*
CSc1nc2ccc(NS(=O)(=O)c3ccc4c(c3)OCCO4)cc2s1	-4	76*	i	0	2	91*	82*
CN(C)c1cccc(NC(=O)C2Cc3c(-c4ccc(Cl)cc4)ccnc3O2)c1 (centres undefined)	-1	-7	i	-1	.	.	.
CC(C)(C)c1ccc(/C=N/Nc2ccc(C(=O)O)cc2)cc1	-5	50	i	-3	0	65	-33
Cc1ccc(-n2ncc3c(SCc4cccnc4)ncnc32)c(C)c1	1	54	i	1	.	81*	63
C=CS(=O)(=O)N(Cc1ccc(Cl)c(Cl)c1)C[C@@H](O)CO	.	52	i	.	.	18	21
CCc1ccc([C@@H]2CC=C(C(=O)O)[C@H](c3ccc(C(C)(C)C)cc3)N2S(=O)(=O)c2ccc(C)cc2)cc1	-17	93*	i	-2	.	96*	62
CC(=O)c1cccc(NS(=O)(=O)c2ccc(-c3cc(C)no3)s2)c1	2	96*	i	-3	5	70*	60
O=C1c2ccccc2C(=O)N1Nc1ccccc1	4	58	i	0	1	19	20
O=C(NCCCc1ccccc1)OC1CCC12CCC(c1ccccc1)CC2 (centres undefined)	5	.	.	.	.	.	.
COc1cc(C)c(C)cc1S(=O)(=O)NC1CC(C)(C)NC(C)(C)C1	4	1	i	-3	3	.	.
COC(=O)c1ccccc1NC(=O)CSc1nc(C)cc(C)n1	7	16	i	-1	4	.	.
CCOC(=O)c1cnc(SCC(=O)Nc2cc(OC)ccc2OC)nc1N	-2	69	i	2	2	45	67
O=[N+]([O-])c1ccc(NC(=S)NCCc2ccc(F)cc2)cc1	5	63	i	-3	-3	77*	48
SMILES	NR1D1 modulator	NR2E3 ag-1	Neddyl block	PG9 Ab binder	NR2E3 ag-2	NR2E3 ag conf	VP16 counter
CC(C)OC(=O)CSc1nnc(CNc2ccc(Cl)cc2)n1Cc1ccccc1	0	73*	i	1	2	42	63
CNC(=O)c1cccc(NC(=O)C(C)c2ccc3cc(OC)ccc3c2)c1 (centres undefined)	7	-21	i	-1	6	.	.
COc1cccc(-n2nnnc2SCC(=O)NCc2ccc3c(c2)OCO3)c1	-5	9	i	-1	6	.	.
Cn1cc(SCC(=O)Nc2nc3ccccc3s2)c2ccccc21	-6	48	i	-1	-3	69	-1
CC(=O)N1CCc2cc(S(=O)(=O)Nc3cccc(C(F)(F)F)c3)ccc21	0	65	i	-2	-1	63	38
Cc1cc(C)nc(-n2nc(C)cc2Nc2ccccc2)n1	-2	111*	i	1	-3	12	6
Cc1ccc(SC2=C[C@@]3(O)CC[C@@H](O)[C@@](Sc4ccc(C)cc4)(C2=O)[C@H]3O)cc1	-5	-2	i	1	.	.	.
Cc1ccc(CNC(=O)c2ccc(N3CCCC3=O)cc2)cc1	0	-28	i	1	0	.	.
O=C(CC[C@H]1O[C@@H](n2cnc3c(NC(=O)c4ccccc4)ncnc32)[C@H](O)[C@@H]1O)N[C@@H](CO)Cc1c[nH]c2ccccc12	-2	-19	i	1	.	.	.
COc1ccccc1CNc1nc(NCc2ccccc2F)c2sccc2n1	.	82*	i	.	.	94*	76*
CCCCCCCCNc1ncnc2ccccc12	.	92*	i	.	0	99*	92*
CCN1/C(=C/C(C)=C/c2sc3ccccc3[n+]2CC)Sc2ccccc21	-10	92*	i	-25	-18	100*	95*
COc1ccc(CNS(=O)(=O)c2ccc(-c3cc(C)no3)cc2)cc1	0	51	i	-4	5	31	34
COc1ccc2cc(CN(CC3CCCO3)S(=O)(=O)c3ccccc3)c(=O)[nH]c2c1 (centres undefined)	-5	-58	i	-2	2	.	.
C[C@@H](NC(=O)c1ncn2c1c(=O)[nH]c1cccnc12)c1ccccc1	0	-13	i	0	.	.	.
CCn1c(C)cc(C(=O)COC(=O)c2ccccc2[N+](=O)[O-])c1C	.	105*	i	.	.	89*	87*
O=C(Cn1cccc1C(=O)c1ccccc1)NCc1ccccc1	8	3	i	0	2	.	.
Cc1ccc(-c2nc(CS(=O)CC(=O)N3CCN(c4ccc(F)cc4)CC3)c(C)o2)cc1 (centres undefined)	-2	53	i	-3	3	29	40
CCCC[C@@H](CC)COC(=O)/C=C/c1ccc(OC)cc1	4	.	.	.	.	.	.
CC1Sc2ccc(S(=O)(=O)N3CCC(C(=O)Nc4ccc(Cl)cc4)CC3)cc2NC1=O (centres undefined)	7	103*	i	-1	-2	94*	75*
CN(C)c1ccc(Sc2ccc3nc(N)nc(N)c3c2)cc1	0	76*	i	-4	.	36	52
Cc1ccc(NC(=O)C2(C)CCN2C(=O)Cc2ccc(-c3ccccc3)cc2)cc1 (centres undefined)	0	69	i	-2	.	88*	68
CS(=O)(=O)N[C@@H]1C[C@@H]2O[C@H](CO)CC[C@@H]2O[C@@H]1CCc1ccc(/C=C/c2ccccc2)cc1	7	.	.	.	.	.	.
C=CCn1c(O)c(N=NC(=S)Nc2cccc(OC)c2)c2ccccc21	-3	77*	i	-2	-1	31	35
O=[N+]([O-])c1ccc(N2CCN(C(=S)NCc3ccc(Cl)cc3)CC2)cc1	-1	54	i	0	1	91*	69
Cc1cc(C)nc(SCC(=O)Nc2ccnc3ccccc23)n1	-3	84*	i	1	1	92*	83*

High-throughput results as filed in PubChem.
